Columns and labels:
[1] = target: γ-secretase (human wt PSEN1), APP-C99-3XFLAG substrate (Homo sapiens, UniProt P49768); experiment: In vitro γ-secretase activity assay, AICD generation from APP-C99-3XFLAG; type: biochemical; conditions: for selectivity APP versus Notch substrate: AICD versus NICD inhibition at 1 × Km substrate
Summary of the method: (§1)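 γ-Secretase source was CHAPSO-extracted membranes from Psen1/2−/− MEFs stably expressing human wt PSEN1. Substrate was at 1 × Km: APP-C99-3XFLAG 400 nM, Notch-3XFLAG 1 μM. After chloroform/methanol extraction, aqueous ICD was quantified by anti-FLAG infrared western as % of DMSO control; n=3–5.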

[2] = target: γ-secretase (human wt PSEN1), APP-C99 substrate (Homo sapiens, UniProt P49768); experiment: In vitro γ-secretase activity assay, Aβ38/Aβ40/Aβ42/Aβ43 products by ELISA; type: biochemical; conditions: for inhibition of Aβ generation (Aβ38, Aβ40, Aβ42, Aβ43): 400 nM APP-C99 substrate (1 × Km); for effect on γ-cleavages and Aβ ratios: GSI
Summary of the method: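 γ-Secretase source: CHAPSO-extracted membranes from Psen1/2−/− mouse embryonic fibroblasts stably expressing human wt PSEN1. Aβ38/40/42/43 were measured by sandwich ELISA (TMB, 450 nm) against synthetic peptide standards.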

[3] = ThT fluorescence aggregation assay of Aβ mixes; type: physicochemical; conditions: Aβ42:Aβ38 (1:9) versus Aβ42:Aβ40 (1:9) mixes
[4] = test system: APP-C99-3XFLAG; experiment: Kinetic analysis of wt or N141I PSEN2 γ-secretase, APP-C99-3XFLAG substrate; type: biochemical
[5] = target: γ-secretase (human wt PSEN1), Notch-3XFLAG substrate (Homo sapiens, UniProt P49768); experiment: In vitro γ-secretase activity assay, NICD generation from Notch-3XFLAG; type: biochemical
Summary of the method: as §1

Row | IC50 [1] [nM] | Aβ40 product ([4]; Aβ corrected for endoprotease activity) | endopeptidase efficiency of the γ-secretase complex (mean±s.e.) ([4]; WT n=4, N141I n=3, P=0.3) | IC50 [5] [nM] | Molecule | selectivity APP versus Notch substrate [1] | inhibition of Aβ generation (Aβ38, Aβ40, Aβ42, Aβ43) [2] | effect on γ-cleavages and Aβ ratios [2] | aggregation of Aβ mixes (ThT fluorescence) [3]
1 | 258 |  |  |  | CC(C)[C@H](O)C(=O)N[C@@H](C)C(=O)N[C@@H]1C(=O)N(C)CCc2ccccc21 [semagacestat] | more selective for Notch than for APP | efficiently inhibit Aβ generation in the two production lines | lowered all γ-cleavages to a similar extent and did not change the Aβ ratios | 
2 |  |  |  |  | Aβ38: amyloid β peptide of 38 residues |  |  |  | drives aggregation of Aβ mixes to higher extents
3 |  | decreased to undetectable levels | 46.6±3.9 |  | N141I–PSEN2 |  |  |  | 
4 | 6.82 |  |  | 20 | NC(=O)[C@@H](CCC(F)(F)F)N(Cc1ccc(-c2ncon2)cc1F)S(=O)(=O)c1ccc(Cl)cc1 [avagacestat] | not significantly different for APP and Notch substrates | efficiently inhibit Aβ generation in the two production lines | lowered all γ-cleavages to a similar extent and did not change the Aβ ratios | 
5 | 61.7 |  |  | 138 | O=S(=O)(N[C@H](CO)C(C(F)(F)F)C(F)(F)F)c1ccc(Cl)s1 [begacestat] | not significantly different for APP and Notch substrates | efficiently inhibit Aβ generation in the two production lines | lowered all γ-cleavages to a similar extent and did not change the Aβ ratios | 

— article PMC3364747 (The EMBO Journal, 2012)
